A short description of data set [1]: Ratio of drug level in blood to plasma in beagle dog. Particulars: blood and plasma. In kind it is ADME, cell-free, Canis lupus familiaris.
A short description of data set [2]: Half life in Lewis rat at 5 mg/kg, po administered through gavage measured after 24 hrs by LC/MS/MS analysis. It is filed as ADME, organism-based. Particulars: in vivo.
Data set [3] concerns the target T1, Phosphatidylinositol 4,5-bisphosphate 3-kinase catalytic subunit delta isoform (Homo sapiens, UniProt O00329).
T1 sequence (O00329 whole entry): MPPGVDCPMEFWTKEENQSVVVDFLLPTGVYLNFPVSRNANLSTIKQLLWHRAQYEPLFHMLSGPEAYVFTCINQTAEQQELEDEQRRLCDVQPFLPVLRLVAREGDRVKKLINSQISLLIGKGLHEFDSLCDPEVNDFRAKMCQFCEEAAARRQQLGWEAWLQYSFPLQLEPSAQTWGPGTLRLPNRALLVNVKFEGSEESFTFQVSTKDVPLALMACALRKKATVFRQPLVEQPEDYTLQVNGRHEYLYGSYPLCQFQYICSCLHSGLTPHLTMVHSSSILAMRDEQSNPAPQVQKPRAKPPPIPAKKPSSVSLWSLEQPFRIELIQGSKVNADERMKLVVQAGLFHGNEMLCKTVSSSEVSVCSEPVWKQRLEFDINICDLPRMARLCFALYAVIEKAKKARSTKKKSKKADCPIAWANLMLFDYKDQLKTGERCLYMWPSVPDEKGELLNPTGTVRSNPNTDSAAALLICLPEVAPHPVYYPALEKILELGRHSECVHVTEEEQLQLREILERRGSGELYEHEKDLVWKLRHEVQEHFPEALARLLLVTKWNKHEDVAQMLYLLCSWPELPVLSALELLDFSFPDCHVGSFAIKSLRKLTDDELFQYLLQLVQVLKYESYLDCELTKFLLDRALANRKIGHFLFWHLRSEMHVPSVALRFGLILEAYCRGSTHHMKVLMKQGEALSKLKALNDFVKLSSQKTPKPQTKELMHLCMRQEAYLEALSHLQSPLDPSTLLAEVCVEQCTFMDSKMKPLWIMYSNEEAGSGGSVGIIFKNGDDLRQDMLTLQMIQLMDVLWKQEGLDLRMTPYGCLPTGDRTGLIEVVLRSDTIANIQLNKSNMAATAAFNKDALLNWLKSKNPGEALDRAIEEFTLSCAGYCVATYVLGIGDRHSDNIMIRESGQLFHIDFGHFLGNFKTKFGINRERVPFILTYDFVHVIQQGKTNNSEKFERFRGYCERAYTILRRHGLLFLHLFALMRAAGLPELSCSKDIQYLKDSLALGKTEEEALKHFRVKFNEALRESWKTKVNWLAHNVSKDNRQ
In words: Inhibition of PI3Kdelta in human whole blood assessed as basophil degranulation by measuring CD63 surface expression on CCR3 positive cells after 60 mins by flow cytometric analysis. It is filed as tissue-based. On the technique in general: A flow cytometer gives signals particle by particle.

For data set [4], the system named is Rattus norvegicus. The data set can be described thus: Antiarthritis activity in collagen-induced Lewis rat arthritis model assessed as reduction of periosteal bone width at 1.07 mg/kg administered bid through oral gavage for 7 days measured every day started on day 9 and continuing through day 16 of compound dosing relative to vehicle-treated control. In kind it is functional. Set-up: scale not given: the % may be the effect or the level left. In short, it runs like this: (§1)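 Female Lewis rats with established collagen-induced arthritis dosed orally by gavage twice daily for 7 days (study days 10–16) with vehicle, 0.34, 1.07, 4.6 or 10 mg/kg, or dexamethasone 0.03 mg/kg; right and left ankle diameters by caliper daily, days 9–16; ankle and knee sections graded 0–5 per histopathology parameter; p < 0.05 versus arthritis + vehicle.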

Data set [5] is filed under the species Homo sapiens. In words: Selectivity ratio of IC50 for human recombinant PI3Kbeta to IC50 for human full length PI3Kdelta catalytic subunit/p85alpha. In short, it runs like this: (§2)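 Ratio calculated from the isoform-specific PI3K IC50 values, with enzyme assays run in quadruplicate.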
Data set [6] can be described thus: (§3) Inhibition of PI3Kdelta in rat B-cells assessed as reduction in anti IgD-mediated cell activation after 18 to 24 hrs by flow cytometric analysis. In short, it runs like this:
(§4)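 Rat whole blood, ex vivo; B-cell activation stimulated by anti-IgD (BCR); EC50 and EC90 derived from inhibition of activation.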

Data set [7] is filed under the species Rattus norvegicus. Described as §3. In short, it runs like this:
as §4

Data set [8] can be described thus: Tmax in Lewis rat at 1 mg/kg, iv administered via infusion over 30 mins or at 5 mg/kg, po administered via gavage by LC/MS/MS analysis. It is filed as ADME, organism-based. Particulars: in vivo. In short, it runs like this: (§5)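 Female Lewis rats, n=3 per route; 30-min iv infusion at 1 mg/kg and oral dose at 5 mg/kg, both in 30% PEG 400/70% water; plasma concentration-time profiles sampled to 24 h; values as mean ± SD.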

Data set [9] deals with Rattus norvegicus. The data set can be described thus: Antiarthritis activity in collagen-induced Lewis rat arthritis model assessed as reduction in ankle inflammation administered bid through oral gavage for 7 days measured every day started on day 9 and continuing through day 16 of compound dosing. It is filed as functional. The method in brief: as §1
For data set [10], the system named is Rattus norvegicus. The data set can be described thus: Antiarthritis activity in collagen-induced Lewis rat arthritis model assessed as reduction in ankle inflammation at 1.07 mg/kg administered bid through oral gavage for 7 days measured every day started on day 9 and continuing through day 16 of compound dosing relative to vehicle-treated control. In kind it is functional. The method in brief: as §1

Data set [11] has as its system Hepatocyte. In words: Clearance in rat hepatocytes at 1 uM by LC/MS/MS analysis. In kind it is ADME, cell-based.
Data set [12] is described as follows: Volume of distribution at steady state in Lewis rat at 1 mg/kg, iv administered via infusion over 30 mins measured after 24 hrs by LC/MS/MS analysis. In kind it is ADME, organism-based. The note with it: in vivo, read-out: Vdss. In short, it runs like this:
as §5

Data set [13] can be described thus: Clearance in human hepatocytes at 1 uM by LC/MS/MS analysis. It is filed as ADME, cell-based, Hepatocyte. The method in brief:
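Human hepatocytes, incubated with and without the aldehyde oxidase inhibitor raloxifene; predicted clearance calculated from turnover.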

In data set [14] the test system is Rattus norvegicus. In words: Antiarthritis activity in collagen-induced Lewis rat arthritis model assessed as reduction in ankle swelling administered bid through oral gavage for 7 days measured every day started on day 9 and continuing through day 16 of compound dosing. In kind it is functional, organism-based. The method in brief:
as §1

The test system of data set [15] is Rattus norvegicus. The data set can be described thus: Antiarthritis activity in collagen-induced Lewis rat arthritis model assessed as reduction of periosteal bone width administered bid through oral gavage for 7 days measured every day started on day 9 and continuing through day 16 of compound dosing. It is filed as functional. In short, it runs like this:
as §1

The nature of data set [16]: Oral bioavailability in Lewis rat at 5 mg/kg administered through gavage measured after 24 hrs by LC/MS/MS analysis. In kind it is ADME, organism-based. Particulars: in vivo. The method in brief: as §5
Data set [17] is filed under the species Homo sapiens. The data set can be described thus: Selectivity ratio of IC50 for human full length PI3Kgamma to IC50 for human full length PI3Kdelta catalytic subunit/p85alpha. The method in brief: as §2
For data set [18], the system named is Rattus norvegicus. The data set can be described thus: Antiarthritis activity in collagen-induced Lewis rat arthritis model assessed as reduction of bone resorption administered bid through oral gavage for 7 days measured every day started on day 9 and continuing through day 16 of compound dosing. In kind it is functional. The method in brief:
as §1

Data set [19] can be described thus: Plasma clearance in beagle dog at 1 mg/kg, iv administered via infusion over 30 mins measured after 24 hrs by LC/MS/MS analysis. In kind it is ADME, organism-based, Canis lupus familiaris. In short, it runs like this:
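Dogs, n=3 per route; iv dose 1 mg/kg in 5% ethanol/55% PEG 400/40% citrate buffer pH 2; oral dose 5 mg/kg in 15% Captisol (w/v) in water; plasma pharmacokinetics.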

The subject of data set [20] is Rattus norvegicus. The data set can be described thus: In vivo inhibition of PI3Kdelta in collagen-induced Lewis rat arthritis model at 10 mg/kg administered bid through oral gavage at 2 to 12 hrs on 3rd and 7th day of compound dosing. In kind it is functional. The method in brief:
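CIA Lewis rats dosed orally twice daily; plasma drug levels measured in blood samples taken at set times post-dose on days 3 and 7; trough PI3Kδ inhibition estimated from EC50/EC90 of the rat whole-blood ex vivo BCR-induced B-cell activation assay.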

The subject of data set [21] is Rattus norvegicus. In words: Antiarthritis activity in collagen-induced Lewis rat arthritis model assessed as reduction in pannus formation administered bid through oral gavage for 7 days measured every day started on day 9 and continuing through day 16 of compound dosing. In kind it is functional. The method in brief: as §1

pEC50: −log10 of the molar value. Bounds are passed on as bounds.

In the case of `C[C@H](Nc1nc(N)nc(N)c1C#N)c1nc2cccc(F)c2c(=O)n1-c1cc(F)cc(F)c1`, the blood plasma ratio in data set [1] stood at 2.6. The half-life (commonly the time in which the quantity being followed falls by half) in [2] is 3.2 h. The pEC50 (in general, −log10 of the EC50, conventionally taken in molar units) in [3] was 9.00; in data set [6], 7.96. Further, the results for the Activity in [4] and in data set [14] were 52% and “Dose-dependent effect”, respectively. In addition, the Ratio IC50 in [5] is 650; in [17], 180. Also, the EC90 (usually the concentration at which the effect reaches the 90% level) in data set [7] amounted to 100 nM. The Tmax – broadly, the time from dosing to the highest level – in data set [8] was found to be 1 h. The ED50 in [9], in data set [15], in [18] and in data set [21] was 1.5 mg/kg each time. In addition, the inhibition in vivo (usually how much of the control response was suppressed) at 1.07 mg/kg in [10] came out at 45%. For the same molecule, the CLH in [11] was 23.3 mL/min/kg. In data set [12], the Vd was found to be 2.6 L/kg. In data set [13], the CLhep predicted at 1 µM was 5.67 mL/min/kg. The bioavailability in [16] was 106%. Also, the clearance – broadly, the rate of elimination divided by the concentration – in [19] is 9.67 mL/min/kg. The molecule also showed an inhibition in vivo at 10 mg/kg in [20] of over 90%.

The record behind these values is ChEMBL document CHEMBL3804828, “2,4,6-Triaminopyrimidine as a Novel Hinge Binder in a Series of PI3Kδ Selective Inhibitors” (J Med Chem, 2016).
